Source: PubChem BioAssay (Broad Institute)
Sampled rows, rich in hits. Any-hit rate of the full collection: about 1.9%.
RAD54 inh: inhibitors of human RAD54 branch migration; Q92698; RAD54 Holliday junction branch migration, FAM/BHQ fluorescence; inhibition, % at 10.4 µM; hit rate 0.14% among 360,000; AID 602329;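 active = mean normalized replicate activity at least 40 and at least half of replicates scoring 40 or more; inconclusive = only one of the two criteria met; inactive = mean below 40 and under half of replicates reaching 40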;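 note: 0% = median of neutral control wells and 100% = median of positive control wells; inhibitors cause a drop in the FAM fluorescence signal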
Target sequence (Q92698 whole entry, looked up): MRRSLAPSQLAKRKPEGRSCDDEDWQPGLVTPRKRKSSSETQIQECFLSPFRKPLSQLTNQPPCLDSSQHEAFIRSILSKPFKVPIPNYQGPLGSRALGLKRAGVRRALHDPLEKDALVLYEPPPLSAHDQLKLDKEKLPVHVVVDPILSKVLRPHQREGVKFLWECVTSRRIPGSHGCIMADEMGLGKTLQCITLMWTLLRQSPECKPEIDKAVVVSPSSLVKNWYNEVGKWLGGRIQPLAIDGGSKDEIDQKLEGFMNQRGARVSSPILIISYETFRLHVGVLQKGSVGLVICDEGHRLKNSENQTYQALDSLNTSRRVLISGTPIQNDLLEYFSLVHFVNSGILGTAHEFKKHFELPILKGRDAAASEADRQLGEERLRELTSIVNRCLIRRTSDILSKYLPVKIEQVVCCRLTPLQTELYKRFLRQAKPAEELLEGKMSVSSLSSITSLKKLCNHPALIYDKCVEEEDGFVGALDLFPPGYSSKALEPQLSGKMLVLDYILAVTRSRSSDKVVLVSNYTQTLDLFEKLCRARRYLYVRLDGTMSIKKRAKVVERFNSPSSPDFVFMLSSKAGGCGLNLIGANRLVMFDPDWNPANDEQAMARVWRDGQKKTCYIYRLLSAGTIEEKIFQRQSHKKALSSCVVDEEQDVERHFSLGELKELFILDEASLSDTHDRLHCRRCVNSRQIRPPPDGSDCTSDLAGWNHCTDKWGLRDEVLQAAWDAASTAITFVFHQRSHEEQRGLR
Cneo AK release: Cryptococcus neoformans lysis via adenylate kinase release; lysis activity, % at 15 µM; hit rate 0.2% among 360,000; C. neoformans lysis, adenylate kinase release luminescence, 4 h; normalised: neutral wells 0, clomiphene wells 100; AID 651654;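 active = mean lysis activity across replicates of at least 80%, whatever share of replicates individually reach that level; inactive = mean lysis activity below 80%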
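Assay system: log-phase C. neoformans yeast / Quantity: yeast cell density of 5 × 10^6 cells/mL / Medium: fresh YPD growth medium / Compound: single dose / Timing: static 4 h at 37 °C with compound, 1 h detection / Measured by: adenylate kinase release luminescence / Read-out: lysis from increased AK signal / Benchmarks: Clomiphene as positive lysis control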
RAD52 inh: blocks human RAD52 DNA annealing; recombinant RAD52 DNA annealing, FRET fluorescence; inhibition, % at 18.7 µM; hit rate 0.46% among 360,000;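 active = every replicate showing at least 50% inhibition; inconclusive = mean inhibition at least 50% but not in every replicate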
rRNA inh HTS: inhibitors of bacterial rRNA selective over humanized ribosomes | hit rate 1.6% among 350,000 | E. coli WT GFP vs humanized-ribosome RFP mutants, fluorescence, 24 h; stronger effect = lower value; DMSO median 0, no signal -100 | GFP signal change (wild-type ribosome), % (test concentration not listed);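 active = significant combined selectivity score with lowered wild-type GFP, culture density cut under 30%, mutant RFP and density less affected; inactive = any of these conditions unmet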
PglD DTNB: blocks C. jejuni PglD acetyltransferase activity; inhibition, % at 12.5 µM; hit rate 0.098% among 360,000; purified PglD enzyme, DTNB colorimetric CoA detection; AID 602405; in the data active = inhibition above about 16%, passing the limit was not always enough; inconclusive = no clear call, values can overlap the other calls
RAD52 DNA ctr: counter-screen for RAD52 inhibitors: DNA binding compounds | shares compounds with RAD52 inh | Salmon sperm DNA/acridine orange FP displacement | AID 652128 | hit rate 8% among 1,000 | AC50, µM;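 active = fitted half-maximal concentration for signal loss at or below twice the highest dose tested, in every separate run, actives reach about 64 µM in these data; inconclusive = runs disagree, or flat partial signal loss, or poor fit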
The depositor's hits bear a star; i = inactive; ? = inconclusive; . = not tested or not shown; ! = not active in a repeat.

SMILES	RAD54 inh	Cneo AK release	RAD52 inh	rRNA inh HTS	PglD DTNB	RAD52 DNA ctr
Cc1noc(C)c1NC(=O)N(C)C[C@@H]1Oc2ccc(NC(=O)C3CCCCC3)cc2CC(=O)N([C@@H](C)CO)C[C@@H]1C	7	6	4	2	0	.
NC(=S)NN=C1c2cc(OCCN3CCOCC3)ccc2-c2ccc(OCCN3CCOCC3)cc21	.	.	87*	-15	.	i
CCCc1cc(NCc2ccccn2)n2nc(C)c(-c3ccccc3)c2n1	7	1	-12	-18	14	.
CCCc1nc2oc3c(NCCN(C)C)ncnc3c2c2c1CCCC2	-10	3	.	.	3	.
COCC(=O)Nc1ccc2c(c1)OC[C@@H](C)N(C(=O)c1ccccn1)C[C@@H](C)[C@H](OC)CN(C)C2=O	.	.	.	4	.	.
COc1ccc(-c2cc3nc(NCCCN(C)C)n(C)c(=O)c3s2)c(C)c1	33	-1	55*	-1	0	i
CCN1CCN(c2cc(C)c3cc(NC(=O)c4cccs4)ccc3n2)CC1	30	-2	63*	-6	-4	i
CC(C)(C)C1CCC(C(=O)OCC(=O)N2CCOCC2)CC1 (stereo not given)	.	.	-15	11	.	.
O=C(c1ccncc1)N1CC(=O)N2[C@H](CO)[C@@H](c3ccc(C#CCC4CCCC4)cc3)[C@@H]2C1	.	.	.	-33	.	.
C[C@@H]1CN([C@@H](C)CO)C(=O)c2cc(C#Cc3ccc(F)cc3)cnc2O[C@H]1CN(C)S(C)(=O)=O	-3	-5	-5	0	2	.
COc1ccc(NC(=O)Nc2ccc3c(c2)C(=O)N([C@H](C)CO)C[C@@H](C)[C@@H](CN(C)Cc2ccc4c(c2)OCO4)OCCCC[C@H](C)O3)cc1	-4	0	59*!	-34*!	3	i
COc1ccc(-c2cccc([C@H]3[C@@H]4C=CC[C@@H](C)[C@@H]4C(=O)N3Cc3ccccc3)c2)cc1	3	2	-3	14	3	.
Cc1cc(C)c2sc(N(CCCN(C)C)C(=O)c3ccc(Br)s3)nc2c1	6	8	58*	-8	2	i
COc1ccc(C)cc1NC(=O)CNc1ccccc1CN(C)C1CCCCC1	2	1	22	-20	-2	.
CN(C)CCCn1c2c3ccccc3ccc2c2oc(=O)c3ccccc3c21	.	.	64*	69	.	i
CCCNC(=O)N1CC2(CCN(Cc3ccncc3)CC2)c2c(n(C)c3cc(OC)ccc23)[C@H]1CO	.	.	.	2	.	.
O=C(NCc1ccco1)c1csc(Nc2ccccc2Cl)n1	-1	0	.	.	0	.
COc1ccccc1C1=NOC(Cn2c(NCC3CCCO3)nc3c2c(=O)n(C)c(=O)n3C)C1 (stereo not given)	-4	-6	-7	5	4	.
O=C(C[C@H]1C=C[C@@H](NC(=O)Nc2cc(F)ccc2F)[C@@H](CO)O1)NCc1ccccn1	-9	0	-16	0	-1	.
Cc1cc(N2CCNC[C@@H]2C)ccc1N1CCN(Cc2ccccc2)[C@@H](C)C1	.	.	51*	30	.	i
Cc1ccc(-c2csc(N3CCN(c4cc5c(cc4Cl)nc(C)n5CCN4CCCCC4)CC3)n2)cc1	-1	3	9	8	4	.
c1ccc(Nc2ccc(NCCc3c[nH]c4ccccc34)cc2)cc1	.	.	78*	-24*	.	i
CN1CCN(c2ccc(CNC(=O)c3ccc(-c4ccc(F)c(F)c4)c4ccoc34)cc2)CC1	3	13	54*	1	3	i
C[C@H]1CCCCO[C@H](CN(C)S(=O)(=O)c2ccc(Cl)cc2)[C@@H](C)CN([C@@H](C)CO)C(=O)c2cc(NC(=O)C3CCCCC3)ccc2O1	-4	1	27	-1	1	.
C[C@@H]1CN([C@H](C)CO)C(=O)c2cc(NC(=O)NC3CCCCC3)ccc2O[C@@H](C)CCCCO[C@@H]1CN(C)Cc1ccc(C(=O)O)cc1	-13	2	16	0	0	.
SMILES	RAD54 inh	Cneo AK release	RAD52 inh	rRNA inh HTS	PglD DTNB	RAD52 DNA ctr
Cc1nonc1OCCNCCNc1ccc([N+](=O)[O-])cc1Cl	.	.	-72	2	.	.
CCc1nc(N=C(N)N)nc2ccccc12	.	.	63*	-1	.	i
c1cc(OCCCN2CCCCC2)ccc1CN1CCCCC1	0	1	21	10	2	i
CCC(=O)N1CC2(CCN(C(C)=O)CC2)c2c([nH]c3cc(OC)ccc23)[C@@H]1CO	.	.	-15	1	.	.
NC(c1ccccc1)c1csc(Nc2ccc(C(=O)c3ccccc3)cc2)n1 (stereo not given)	-12	1	62*	-40	8	i
CCN1CCN(Cc2ccc(NC(=O)c3ccc(C)c(NC(=O)c4nccnc4N)c3)cc2C(F)(F)F)CC1	11	6	67*	-8	8	i
CN(C)CCCNC(=O)c1ccc(-c2cc3nc(NCc4cccnc4)n(C)c(=O)c3s2)cc1	35	0	76*	4	-1	i
Cc1cc(N2CCCC2)nc2ccc(NC(=S)NCCCN3CCC(C)CC3)cc12	.	.	76*	16	.	i
Cc1cc(N/N=C/c2ccc(O)cc2)c2cccc(C)c2n1	118*	-1	77*	-15	-8	52µM*
CCOC(=O)c1c(N)sc(N)c1C(=O)OCC	.	.	-25	.	.	.
O=C(C[C@H]1CC[C@@H](NC(=O)c2cnccn2)[C@H](CO)O1)NCc1ccccc1F	-10	1	-3	1	-2	.
Nc1nc(N)c2cc(Sc3ccc(Cl)cc3)ccc2n1	14	-7	85*	-53	-4	i
O=C(Nc1ccc(N2CCCC2)cc1)c1cccc(-c2cc3ccccc3oc2=O)c1	2	0	58*	8	-4	i
CCCc1ccc(OCc2ccc(C(=O)N3CCCC3)o2)cc1	-1	3	13	-57	5	.
Clc1nc(-c2ccccc2)c2ccccc2n1	3	-6	-16	9	-4	.
CCC(CO)Oc1cc(NC(=O)c2ccccc2C)c2ncn(C(C)C)c2c1 (stereo not given)	-10	-15	0	-16	0	.
CN1CCN(c2ccc(C(CC(N)=O)NC(=O)Cc3cccc4ccccc34)cc2[N+](=O)[O-])CC1 (stereo not given)	0	1	56*	8	0	?
CCCCCCCCCCCC1N=C(N)NC(CCCO)=C1C(=O)OC (stereo not given)	.	.	88*	.	.	?
